Assay outcomes from PubChem BioAssay.
This is a sample that favours compounds with a hit; in the whole collection about 3.9% have one here.
TAAR1 antag = human TAAR1 antagonists, primary screen, Fluo-8 calcium fluorescence, CHO RD-HGA16 cells | inhibition, % at 3 µM | AID 624466, 2012 | 360,000 tested, 1.5% active | antagonist;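 active means inhibition above a per-plate cutoff, the mean inhibition of test compounds on that plate plus 3 SD, cut at about 49% in these data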;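 further: 0% = DMSO plus EC80 beta-PEA response and 100% = DMSO alone without agonist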
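Assay system: RD-HGA16 CHO cells with stable hTAAR1 and Gα16 / Reagent: EC80 β-phenethylamine stimulus / Doses: 3 µM, single point / Timing: dye loading 75 min at 37 °C, then 30 min room temperature / Measured by: Fluo-8 intracellular calcium dye fluorescence, real-time kinetic reads / Controls: vehicle wells and EC80 agonist wells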
CHO parental Ca = ATP-evoked calcium signal inhibitors, parental CHO, primary screen, counter-screen for OX1R antagonist project, cell-based, fluorescence, Fluo-8 calcium dye | AID 463079, 2010 | inhibition, % at 5.6 µM | parental CHO-K1, ATP-induced calcium, Fluo-8 fluorescence | 330,000 tested, 0.63% active;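 active means inhibition above that plate's mean sample inhibition plus 3 SD, cut at about 26% in these data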;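 further: 0% = ATP-challenged DMSO wells and 100% = DMSO wells without ATP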
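Assay system: parental CHO cells; Read-out basis: percent inhibition of ATP-evoked calcium rise, normalized to controls; Benchmarks: ATP and no-ATP DMSO wells; Compound dosing: single nominal dose of 5.6 µM per compound; Signal: Fluo-8 calcium dye fluorescence; Also added: ATP as calcium-mobilizing challenge; Repeats: singlicate.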
OX1R antag-1 = antagonists of human orexin 1 receptor (OX1R) | AID 485270, 2010 | OX1R-expressing cells, FRET antagonist read-out | 330,000 tested, 1.8% active | Orexin/Hypocretin receptor type 1 (Homo sapiens), O43613 | inhibition, % at 6.6 µM; in the data active means inhibition mostly above about 38%, no sharp cut-off; inactive means mostly below about 40%;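 further: 0% = agonist challenge alone and 100% = reference antagonist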
Target sequence (O43613 whole entry, looked up): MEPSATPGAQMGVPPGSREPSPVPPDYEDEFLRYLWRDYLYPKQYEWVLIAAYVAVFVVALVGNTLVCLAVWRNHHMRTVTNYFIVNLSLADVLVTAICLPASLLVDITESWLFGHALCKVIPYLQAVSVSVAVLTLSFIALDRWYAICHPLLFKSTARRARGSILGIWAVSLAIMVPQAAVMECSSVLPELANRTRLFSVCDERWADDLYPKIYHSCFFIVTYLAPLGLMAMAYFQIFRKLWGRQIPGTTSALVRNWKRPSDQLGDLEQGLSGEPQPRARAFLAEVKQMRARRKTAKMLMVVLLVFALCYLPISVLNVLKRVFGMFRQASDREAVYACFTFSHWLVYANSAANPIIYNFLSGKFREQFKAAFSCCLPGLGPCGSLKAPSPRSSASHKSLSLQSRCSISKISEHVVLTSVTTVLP
OX1R antag-2 = OX1R (HCRTR1) antagonists, primary screen, fluorescence, CHO/OX1R cells, Fluo-8 calcium, orexin A; Fluo-8 calcium fluorescence; Orexin/Hypocretin receptor type 1 (Homo sapiens), O43613; 330,000 tested, 0.43% active; inhibition, % at 5 µM; AID 434989, 2010;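 active means inhibition above its plate's threshold, mean inhibition of all tested compounds on the plate plus 3 SD, cut at about 37% in these data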;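 further: 0% = orexin A challenge wells and 100% = SB-334867-A antagonist wells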
TAAR1 agonist = human TAAR1 agonists, primary screen, Fluo-8 calcium fluorescence, CHO RD-HGA16 cells | Trace amine-associated receptor 1 (Homo sapiens), Q96RJ0 | vehicle wells 0%, saturating PEA agonist 100% | activation, % at 3 µM | 360,000 tested, 0.99% active | AID 624467, 2012;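 active means activation above the mean activation of all test compounds in the run plus 3 SD, cut at about 38% in these data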
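Assay system – CHO-derived RD-HGA16 cells with stable Gα16 and human TAAR1 · Compound dosing – one-point dosing at 3 µM (nominal) · Incubation – 17-24 h seeding, 75 min 37 °C dye, 30 min RT · Measured by – kinetic Fluo-8 calcium fluorescence · Control set – DMSO vehicle as 0%, PEA at EC100 as 100% · Repeats – single well for each compound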
Active calls of the source: *; x = no result given.

SMILES	TAAR1 antag	CHO parental Ca	OX1R antag-1	OX1R antag-2	TAAR1 agonist
COC(=O)[C@]1(Cc2ccccc2)NC=C(C(=O)c2ccccc2)[C@@H]1c1cccs1	-11	x	x	x	0
O=C(C1CCC(CNS(=O)(=O)c2cccc3nsnc23)CC1)N1CC=C(c2ccccc2)CC1 (centres undefined)	-18	19	15	-11	-1
O=C(Nc1ccc(Cl)cc1)C1C2CCC3C(CCC21)C3(Cl)Cl (centres undefined)	56*	x	x	x	4
O=[N+]([O-])c1c(NCCCO)cc(Sc2nc3ccccc3s2)c2nonc12	x	51*	45*	54*	x
CN1CCCCC(NC(=O)COCc2ccccc2)C1=O (centres undefined)	-15	x	x	x	1
Cc1ccc(-n2nc(C(=O)O)c(C)c(C#N)c2=O)cc1Cl	-29	-11	51*	-27	-1
N#CC1(NC(=O)CN2C(=O)c3ccc([N+](=O)[O-])cc3C2=O)CCCCC1	-2	-8	53*	-13	3
Nc1c(C(=O)O)sc2nc(-c3ccccc3)c3c(c12)CCCC3	1	-9	5	-17	0
O=C(CNC(=O)c1ccccc1F)N/N=C/c1ccc2c(c1)OCO2	-12	8	21	-13	1
COc1cccc2c(=O)cc(C)n(CC(=O)Nc3ccc(C)c(C)c3)c12	3	47*	49*	-1	8
Cn1ccc(NC(=O)c2ccc([N+](=O)[O-])cc2)n1	-10	-14	29*	-10	6
O=C(Cn1cc([N+](=O)[O-])nc1[N+](=O)[O-])N1CCN(c2ccccc2)CC1	11	9	48*	-7	1
N#Cc1cccnc1N1CCN(C(=O)c2cccc3c2C(=O)c2ccc(Cl)cc2S3(=O)=O)CC1	19	-24	34*	-19	20
NC(c1csc(Nc2ccc(C(=O)c3ccccc3)cc2)n1)C1CCCCC1 (centres undefined)	41	x	x	x	46*
CCNC(=O)C1(C)CCN(C(=O)c2c(F)cccc2F)C1 (centres undefined)	-8	x	x	x	0
CCCCOc1ccc(CC(=O)NO)cc1	-18	44*	4	0	2
CSCCC(NS(=O)(=O)c1ccc(Cl)cc1)C(=O)OCC(=O)N(C(C)C)C(C)C (centres undefined)	6	-14	25	-20	13
O=C(C1CCN(S(=O)(=O)c2cccc3nsnc23)CC1)N1CC=C(c2ccccc2)CC1	56*	-8	28	-1	13
COc1ccc(C(=O)Oc2ccc3oc(=O)sc3c2)cc1	4	57*	0	27	6
CC(=O)Nc1cccc(-c2nc3ccccc3[nH]2)c1	10	13	14	-15	4
Cc1ccccc1CN1[C@@H](CC2CCCCC2)COCCS1(=O)=O	5	-32	68*	-33	10
CSc1nccc(NC(=O)c2cccc(Br)c2)n1	8	-21	21	-29	48*
CCCCn1nnnc1C(c1cc2ccccc2o1)N1CCN(c2cc(C)nc3ccccc23)CC1 (centres undefined)	-19	x	x	x	1
COc1ccc(CN2CCNC(=O)C2CC(=O)N2CCc3ccccc3C2)c(OC)c1 (centres undefined)	-7	-30	11	-37	17
O=C(NCC(c1ccco1)N1CCOCC1)c1ccc([N+](=O)[O-])cc1 (centres undefined)	-9	-9	67*	-4	4
SMILES	TAAR1 antag	CHO parental Ca	OX1R antag-1	OX1R antag-2	TAAR1 agonist
Cn1ccc(NC(=O)c2ccc(Cl)cc2)n1	-31	-12	1	-9	2
CCOC(=O)c1sc(NC(=O)c2cccc(S(=O)(=O)N3CCN(C)CC3)c2)cc1C	5	-2	35	-25	3
COC(=O)C1=C(C)N(Cc2cccc(C(F)(F)F)c2)C(=NCc2ccccc2C(F)(F)F)NC1c1ccc(Cl)cc1 (centres undefined)	-24	x	x	x	2
O=C(CN1CCN(c2ccc(O)cc2)CC1)Nc1ccccc1C(=O)NCCc1ccccc1	63*	-4	11	-1	12
COCC(C)NC(=O)c1nn(Cc2ccccc2)c(=O)c2ccccc12 (centres undefined)	-6	-16	74*	-18	-3
Cc1c(C(=O)N2CCCCC2)nn(-c2ccc(Cl)cc2)c(=O)c1C#N	-11	-20	61*	-23	1
CCCN1C(=O)/C(=C2/C=Cc3ccccc3N2CC)SC1=S	2	-22	32	-17	-1
O=C1CSC(=S)N1N=Cc1ccc(Cl)s1	-13	x	x	x	3
O=C(O)c1cc([N+](=O)[O-])c(NCc2cccnc2)c([N+](=O)[O-])c1	-1	-10	76*	-14	-1
COc1ccc(NC(=O)c2cc(C)cc(C)c2)cc1S(=O)(=O)N1CCCCC1	7	-31	1	-23	1
CC(=O)Nc1ccc(NC(=O)c2ccc([N+](=O)[O-])cc2Cl)cc1	-4	4	37	-12	6
C=CC[C@H](CC(=O)N[C@H](CO)Cc1ccccc1)C(=O)N[C@@H](COC(=O)[C@H](CC=C)CC(=O)OC(C)(C)C)Cc1c[nH]c2ccccc12	60*	-17	4	-16	11
CCN(CC)c1ccc(/C=N\NC(=O)c2cccc3cc[nH]c23)cc1	4	-16	51*	-2	0
Cc1cc(SCC(=O)N/N=C/c2ccc(O)cc2O)nc2ccccc12	25	12	50*	-4	4
O=C(CSc1nnc2c(n1)[nH]c1ccccc12)Nc1ccc(N2CCOCC2)cc1	14	-18	9	-16	-2
CCN(Cc1ccccc1)C(=O)C(C)OC(=O)c1cc(S(=O)(=O)Nc2c(C)n(C)n(-c3ccccc3)c2=O)ccc1C (centres undefined)	-11	-24	23	-25	2
C#C[C@]1(O)CC[C@H]2[C@@H]3CCc4cc(O)ccc4[C@H]3CC[C@@]21C	42	-10	34	7	12
Cc1ccccc1OCCn1cnc2cc([N+](=O)[O-])ccc2c1=O	49*	2	31	-27	11
CCCCS(=O)(=O)NCC1CCN(C(=O)C(=O)c2cc3ccccc3o2)CC1	-9	x	x	x	-1
CC(=O)N1CCN(c2cc(-c3ccccc3)nc3cc(-c4cccc(Cl)c4)nn23)CC1	16	x	x	x	0
O=[N+]([O-])c1ccc(N=NN(CCO)CCO)cc1	4	-1	47*	1	3
